Laboratory results reported in ChEMBL document CHEMBL5338743, “Identification of a Selective SCoR2 Inhibitor That Protects Against Acute Kidney Injury” (J Med Chem, 2023).
Calls of active or inactive are those of the source. The calls are words filed in the database; no cut-off is given here.

Experiments:
[1] = Drug uptake in mouse serum at 120 mg/kg body weight, ip measured at 24 hrs post injection by HPLC/mass spectrometry analysis; assay type: ADME, organism-based; conditions: in vivo
Procedure, shortened: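 Serum collected 24 h after i.p. injection; compound level measured by HPLC/mass spectrometry.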

[2] = tested on: Mus musculus; assay: In vivo inhibition of SCoR2 in C57BL/6J mouse assessed as reduction in SNO-CoA metabolic activity in lung at 120 mg/kg body weight, ip administered as single dose into abdomen measured after 18 hrs; assay type: functional, organism-based
Procedure, shortened: (§1)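 Single i.p. injection into the mouse abdomen, DMSO vehicle; organs collected 18 h later. Tissues homogenized in 50 mM phosphate pH 7.0, 150 mM NaCl, EDTA/DTPA, then clarified; lysate started reactions with 200 μM SNO-CoA and 100 μM NADPH, 2 min, NADPH loss monitored, in triplicate. Compared with vehicle and SCoR2−/− kidneys.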

[3] = In vivo inhibition of SCoR2 in C57BL/6J mouse assessed as reduction in SNO-CoA metabolic activity in kidneys at 120 mg/kg body weight, ip administered as single dose into abdomen measured after 18 hrs relative to control; assay type: functional; procedure, shortened: as §1
[4] = tested on: Kidney; assay: Effect on SCoR2 protein expression in kidney of ischemia/reperfusion induced acute kidney injury mouse model at 120 mg/kg, ip pretreated for 18 hrs followed by kidney injury surgery and measured after 24 hrs by Western blot analysis; assay type: functional, organism-based; conditions: time 42.0 hrs
Procedure, shortened: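 Mice given 120 mg/kg i.p. 18 h before I/R surgery; kidneys collected 24 h post-surgery. SCoR2 protein measured by western blot (4–20% gels, overnight primary antibody at 4°C, HRP secondary, ECL) and quantified; n=6, DMSO controls.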

[5] = tested on: Mus musculus; assay: Protection against ischemia/reperfusion induced acute kidney injury in mouse assessed as reduction in serum creatinine level at 120 mg/kg, ip pretreated for 18 hrs followed by kidney injury surgery and measured after 24 hrs; assay type: functional, organism-based; conditions: time 42.0 hrs
Procedure, shortened: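 Male mice (9–11 weeks, 25–28 g) given i.p. dose 18 h before ischemia–reperfusion AKI surgery under isoflurane; serum taken 24 h after reperfusion. Creatinine and BUN measured by a clinical laboratory; DMSO-treated controls.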

[6] = tested on: Mus musculus; assay: Protection against ischemia/reperfusion induced acute kidney injury in mouse assessed as reduction in loss of brush borders at 120 mg/kg, ip pretreated for 18 hrs followed by kidney injury surgery and measured after 24 hrs by H and E staining based analysis; assay type: functional, organism-based; conditions: time 42.0 hrs
Procedure, shortened: (§2)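 Mice dosed i.p. 120 mg/kg 18 h before I/R surgery, kidneys harvested 24 h later, H&E-stained. Tubular lysis, brush-border loss and luminal debris scored 0–2 over more than five fields per animal; n=5 mice per group, vehicle controls.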

[7] = tested on: Mus musculus; assay: Protection against ischemia/reperfusion induced acute kidney injury in mouse assessed as reduction in sloughed debris in the tubular lumen at 120 mg/kg, ip pretreated for 18 hrs followed by kidney injury surgery and measured after 24 hrs by H and E staining based analysis; assay type: functional, organism-based; conditions: time 42.0 hrs; procedure, shortened: as §2
[8] = tested on: Mus musculus; assay: Protection against ischemia/reperfusion induced acute kidney injury in mouse assessed as reduction in PKM2 activity in kidney at 120 mg/kg, ip pretreated for 18 hrs followed by kidney injury surgery and measured after 24 hrs by colorimetric pyruvate kinase activity assay; conditions: time 42.0 hrs

- Drug uptake [1]: Active
Compound: O=C1NC(=O)C2(N1)c1ccccc1-c1ccc(C3CC3)cc12 (stereo not drawn)
- inhibition [2]: Active
- inhibition in vivo at 120 mg/kg [3]: 80%
- Activity [4]: inactive
- Activity [5]: Active
- Activity [6]: Active
- Activity [7]: Active
- Activity [8]: Active
